The values that follow come from ChEMBL document CHEMBL3813640, “Design and synthesis of potent and selective pyridazin-4(1H)-one-based PDE10A inhibitors interacting with Tyr683 in the PDE10A selectivity pocket” (Bioorg Med Chem, 2016).

This assay addresses cAMP and cAMP-inhibited cGMP 3',5'-cyclic phosphodiesterase 10A (Homo sapiens, UniProt Q9Y233). As to the kind of experiment: Inhibition of human full length PDE10A2 expressed in African green monkey COS7 cells using [3H]cGMP as substrate preincubated for 30 mins followed by substrate addition measured after 60 mins by scintillation proximity assay. It counts as cell-based, COS-7. The gist of the method:
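Full-length human PDE10A2 from transfected COS-7 cells, held at -70 °C. [³H]cGMP added, 60 min at rt, stopped with yttrium SPA beads containing ZnSO₄. Counted after ≥120 min settling. Inhibition set against DMSO (0%) and 10 µM papaverine (100%) wells. Duplicate or triplicate.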

pIC50: −log10 of the molar value.

cAMP and cAMP-inhibited cGMP 3',5'-cyclic phosphodiesterase 10A, sequence (Q9Y233 whole entry): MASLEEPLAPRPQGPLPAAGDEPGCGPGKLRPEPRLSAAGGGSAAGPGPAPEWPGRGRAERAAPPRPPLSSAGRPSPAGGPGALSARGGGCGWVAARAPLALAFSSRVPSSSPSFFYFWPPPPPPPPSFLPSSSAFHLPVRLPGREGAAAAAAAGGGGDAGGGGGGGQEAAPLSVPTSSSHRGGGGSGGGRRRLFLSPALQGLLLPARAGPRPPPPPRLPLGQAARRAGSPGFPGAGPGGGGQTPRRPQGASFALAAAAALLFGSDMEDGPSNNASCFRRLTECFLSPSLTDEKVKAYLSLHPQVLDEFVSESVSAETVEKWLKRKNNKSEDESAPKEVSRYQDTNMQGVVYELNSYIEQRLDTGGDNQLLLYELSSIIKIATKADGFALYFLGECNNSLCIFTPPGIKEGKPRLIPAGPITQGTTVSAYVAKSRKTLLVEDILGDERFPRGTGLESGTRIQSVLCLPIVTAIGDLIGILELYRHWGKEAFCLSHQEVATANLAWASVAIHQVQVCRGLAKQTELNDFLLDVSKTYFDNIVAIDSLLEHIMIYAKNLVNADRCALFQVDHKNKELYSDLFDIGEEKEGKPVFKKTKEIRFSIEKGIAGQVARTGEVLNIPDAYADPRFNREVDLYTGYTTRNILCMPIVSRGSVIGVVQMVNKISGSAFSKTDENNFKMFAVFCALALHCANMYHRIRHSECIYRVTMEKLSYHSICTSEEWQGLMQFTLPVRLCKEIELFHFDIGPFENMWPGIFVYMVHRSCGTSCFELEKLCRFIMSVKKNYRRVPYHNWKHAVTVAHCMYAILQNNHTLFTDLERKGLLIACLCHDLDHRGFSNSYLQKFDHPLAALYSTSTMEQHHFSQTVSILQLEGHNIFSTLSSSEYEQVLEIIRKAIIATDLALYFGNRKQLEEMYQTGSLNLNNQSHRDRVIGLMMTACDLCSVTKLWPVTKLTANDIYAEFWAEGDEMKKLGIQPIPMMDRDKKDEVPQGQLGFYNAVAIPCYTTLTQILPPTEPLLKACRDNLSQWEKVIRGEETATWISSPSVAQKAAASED

`COc1cn(CC2CC2)nc(-c2ccnn2-c2ccccc2)c1=O` had a pIC50 of 6.77.
Next, `COc1cn(C)nc(-c2ccnn2-c2ccccc2)c1=O`: 6.00; `Cn1c(COc2cn(CC3CC3)nc(-c3ccnn3-c3ccccc3)c2=O)nc2ccccc21`: 5.55.
`Cn1c(CCOc2cn(CC3CC3)nc(-c3ccnn3-c3ccccc3)c2=O)nc2ccccc21` showed a pIC50 of 7.60.
To `COc1cn(-c2ccccc2)nc(-c2ccnn2C)c1=O` belongs 5.62; to `Cn1c(OCCOc2cn(CC3CC3)nc(-c3ccnn3-c3ccccc3)c2=O)nc2ccccc21`, 8.39.
`Cn1c(CCCOc2cn(CC3CC3)nc(-c3ccnn3-c3ccccc3)c2=O)nc2ccccc21` had a pIC50 of 9.09.
The compound `O=c1c(OCCN2CCn3c2nc2ccccc23)cn(CC2CC2)nc1-c1ccnn1-c1ccccc1` had a pIC50 of 9.12.
`COc1cn(C2CC2)nc(-c2ccnn2-c2ccccc2)c1=O` showed a pIC50 of 6.89.
On to `COc1cn(CC(F)(F)F)nc(-c2ccnn2-c2ccccc2)c1=O`, for which the pIC50 was 6.26.
Next, `Cn1c(CCCCOc2cn(CC3CC3)nc(-c3ccnn3-c3ccccc3)c2=O)nc2ccccc21`: 6.12.

A word on the pIC50: it is −log10 of the IC50, conventionally taken in molar units.
